Calls of active or inactive are those of the source. The calls are words filed in the database; no cut-off is given here.
Columns and labels:
[1] = test system: RAW264.7; assay: Anti-inflammatory activity in mouse RAW264.7 cells assessed as inhibition of LPS-induced IL-6 production by measuring […] level at 10 uM preincubated for 2 hrs followed by LPS stimulation and measured after 6 hrs by ELISA (reference value: 94.6 +/- 5.9 pg/ml); type: functional
[2] = target: T1, Peroxisome proliferator-activated receptor gamma (Mus musculus) (UniProt P37238); assay: Agonist activity at PPARgamma in mouse RAW264.7 cells assessed as inhibition of LPS-induced MAPK p38 phosphorylation at Thr180/Tyr182 residues at 10 uM preincubated for 1 hr followed by LPS stimulation and measured after 4 hrs by Western blot analysis; type: cell-based
T1 sequence (whole entry): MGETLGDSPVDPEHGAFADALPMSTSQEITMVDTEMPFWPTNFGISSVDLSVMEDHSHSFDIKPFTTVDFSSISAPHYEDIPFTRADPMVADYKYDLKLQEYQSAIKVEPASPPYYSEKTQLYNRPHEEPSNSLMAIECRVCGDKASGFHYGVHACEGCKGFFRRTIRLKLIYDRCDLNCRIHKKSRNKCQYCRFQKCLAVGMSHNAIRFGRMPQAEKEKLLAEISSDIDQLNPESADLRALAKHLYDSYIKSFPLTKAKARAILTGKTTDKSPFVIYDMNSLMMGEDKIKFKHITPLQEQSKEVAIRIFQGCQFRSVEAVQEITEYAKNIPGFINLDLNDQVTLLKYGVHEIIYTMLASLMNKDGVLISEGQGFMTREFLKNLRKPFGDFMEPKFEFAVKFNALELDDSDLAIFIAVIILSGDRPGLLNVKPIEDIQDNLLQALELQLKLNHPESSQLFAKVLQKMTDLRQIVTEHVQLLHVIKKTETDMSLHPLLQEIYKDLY
Outline: (§1)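 Western blot: RAW264.7 cells (2 × 10^6/well) pretreated 1 h with compound (10 µM), antagonist GW9662 (5 µM) where stated, then LPS 500 ng/mL for 4 h. Lysis on ice with PMSF, BCA-normalised protein on SDS gels, PVDF transfer, milk block, phospho- and total-protein primary antibodies, HRP secondary, ECL detection. Densitometry normalised to internal control; n = 3.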

[3] = test system: RAW264.7; assay: Anti-inflammatory activity in mouse RAW264.7 cells assessed as inhibition of LPS-induced IL-6 production by measuring IL-6 level at 10 uM preincubated for 2 hrs followed by LPS stimulation and measured after 24 hrs by ELISA (reference value: 407.6 +/- 16.7 pg/ml)
[4] = target: T2, Anthranilate--CoA ligase (Pseudomonas aeruginosa (strain ATCC 15692 / DSM 22644 / CIP 104116 /JCM 14847 / LMG 12228 / 1C / PRS 101 / PAO1)) (UniProt Q9I4X3); assay: Inhibition of Pseudomonas aeruginosa PAO1 GFP-fused quorum sensing pqsA at 10 uM measured every 15 mins up to 12 hrs by GFP reporter gene assay relative to control
T2 sequence (whole entry): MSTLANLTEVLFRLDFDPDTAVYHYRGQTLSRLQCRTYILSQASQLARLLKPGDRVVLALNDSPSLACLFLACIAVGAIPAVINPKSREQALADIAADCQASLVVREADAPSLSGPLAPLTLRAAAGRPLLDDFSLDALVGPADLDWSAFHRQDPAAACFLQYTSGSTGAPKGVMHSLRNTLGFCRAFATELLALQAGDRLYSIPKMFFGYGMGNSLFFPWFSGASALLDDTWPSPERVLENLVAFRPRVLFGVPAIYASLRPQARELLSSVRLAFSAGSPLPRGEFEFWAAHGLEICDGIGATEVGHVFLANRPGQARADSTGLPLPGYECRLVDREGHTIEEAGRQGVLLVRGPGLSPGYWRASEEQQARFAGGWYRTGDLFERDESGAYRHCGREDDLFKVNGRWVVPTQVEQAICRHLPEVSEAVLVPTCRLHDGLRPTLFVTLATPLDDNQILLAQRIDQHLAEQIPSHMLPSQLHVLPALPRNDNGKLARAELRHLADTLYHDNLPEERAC
Outline: (§2)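 GFP reporter strains of P. aeruginosa PAO1 (lasB-, rhlA- or pqsA-promoter fused to unstable gfp(ASV)) grown overnight in LB at 37 °C, 200 rpm, 18 h, then diluted 1:100. Culture mixed 1:1 with compound diluted in LB from 10 mM DMSO stock (0.1% DMSO final). Fluorescence (ex 485/em 528 nm) read every 15 min at 37 °C for ≥12 h.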

[5] = test system: RAW264.7; assay: Anti-inflammatory activity in mouse RAW264.7 cells assessed as inhibition of LPS-induced TNF-alpha production by measuring TNF-alpha level at 10 uM preincubated for 2 hrs followed by LPS stimulation and measured after 24 hrs by ELISA (reference value: 24216 +/- 498.7 pg/ml); type: functional
[6] = test system: Pseudomonas aeruginosa PAO1; assay: Inhibition of Pseudomonas aeruginosa PAO1 GFP-fused quorum sensing rhlA at 10 uM measured every 15 mins up to 12 hrs by GFP reporter gene assay relative to control; outline: as §2
[7] = target: T1, Peroxisome proliferator-activated receptor gamma (Mus musculus); assay: Agonist activity at PPARgamma in mouse RAW264.7 cells assessed as inhibition of LPS-induced ERk1/2 phosphorylation at Thr202/Tyr204 residues at 10 uM preincubated for 1 hr followed by LPS stimulation and measured after 4 hrs in presence of PPARgamma antagonist GW9662 by Western blot analysis; type: cell-based; outline: as §1
[8] = test system: RAW264.7; assay: Anti-inflammatory activity in mouse RAW264.7 cells assessed as inhibition of LPS-induced TNF-alpha production by measuring TNF-alpha level at 10 uM preincubated for 2 hrs followed by LPS stimulation and measured after 12 hrs by ELISA (reference value: 21561.3 +/- 857 pg/ml); type: functional
[9] = target: T1, Peroxisome proliferator-activated receptor gamma (Mus musculus); assay: Agonist activity at PPARgamma in mouse RAW264.7 cells assessed as inhibition of LPS-induced ERk1/2 phosphorylation at Thr202/Tyr204 residues at 10 uM preincubated for 1 hr followed by LPS stimulation and measured after 4 hrs by Western blot analysis; type: cell-based; outline: as §1
[10] = target: Elastase (Pseudomonas aeruginosa (strain ATCC 15692 / PAO1 / 1C / PRS 101 / LMG12228)) (UniProt P14756); assay: Inhibition of Pseudomonas aeruginosa PAO1 GFP-fused quorum sensing lasB at 10 uM measured every 15 mins up to 12 hrs by GFP reporter gene assay relative to control; outline: as §2
[11] = target: T1, Peroxisome proliferator-activated receptor gamma (Mus musculus); assay: Agonist activity at PPARgamma in mouse RAW264.7 cells assessed as inhibition of LPS-induced IkB-alpha phosphorylation at Ser32/36 residues at 10 uM preincubated for 1 hr followed by LPS stimulation and measured after 4 hrs in presence of PPARgamma antagonist GW9662 by Western blot analysis; type: cell-based; outline: as §1
[12] = target: T1, Peroxisome proliferator-activated receptor gamma (Mus musculus); assay: Agonist activity at PPARgamma in mouse RAW264.7 cells assessed as inhibition of LPS-induced IkB-alpha phosphorylation at Ser32/36 residues at 10 uM preincubated for 1 hr followed by LPS stimulation and measured after 4 hrs by Western blot analysis; type: cell-based; outline: as §1

Elastase (Pseudomonas aeruginosa (strain ATCC 15692 / PAO1 / 1C / PRS 101 / LMG12228)), sequence (P14756 198-498 limits assumed): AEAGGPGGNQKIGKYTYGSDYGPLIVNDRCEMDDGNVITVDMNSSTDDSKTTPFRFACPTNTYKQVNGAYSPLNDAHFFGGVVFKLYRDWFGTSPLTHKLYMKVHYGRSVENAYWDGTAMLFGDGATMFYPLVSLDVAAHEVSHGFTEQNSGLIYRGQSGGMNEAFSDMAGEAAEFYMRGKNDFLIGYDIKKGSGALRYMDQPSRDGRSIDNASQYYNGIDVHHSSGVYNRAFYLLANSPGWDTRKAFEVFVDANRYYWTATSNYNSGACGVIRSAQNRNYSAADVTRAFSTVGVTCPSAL

SMILES	Activity [1] [pg/mL]	inhibition [2]	Activity [3] [pg/mL]	inhibition [4] [%]	Activity [5] [pg/mL]	inhibition [6] [%]	inhibition [7]	Activity [8] [pg/mL]	inhibition [9]	inhibition [10] [%]	inhibition [11]	inhibition [12]
O=C(Cc1ccc(F)cc1)Nc1ccc(CC2=CC(=O)OC2=CBr)cc1	17	Active	145.2	50.3	18322	14.7	inactive	13362.7	Active	15.2	inactive	Active
O=C(C=Cc1ccccc1)Nc1ccc(CC2=CC(=O)O/C2=C/Br)cc1	19.6	Active	158.2	23.1	19550	12	inactive	15037.3	Active	11.8	inactive	Active

— ChEMBL document CHEMBL4145447, “4-arylamidobenzyl substituted 5-bromomethylene-2(5H)-furanones for chronic bacterial infection” (Eur J Med Chem, 2018)
